Laboratory results: ChEMBL document CHEMBL1671864, “First assessment in humans of the safety, tolerability, pharmacokinetics, and ex vivo pharmacodynamic antimalarial activity of the new artemisinin derivative artemisone” (Antimicrob Agents Chemother, 2008)
In brackets after ≈: the same amount, converted by molar mass.

Key:
Homo sapiens [1] = test: Toxicity in healthy human assessed as occurrence of clinically relevant changes in vital signs at 80 mg, po administered daily for 3 days as four 20-mg immediate-release tablets during 10 hrs overnight fasting state; assay type: organism-based; conditions: in vivo
In short: (§1)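 Healthy Caucasian men received single ascending doses (10–40 mg solution, 80 mg tablets) or 3-day daily tablet courses, all fasting, with randomized placebo controls. Supine blood pressure, heart rate and resting 12-lead ECG were recorded before and after dosing.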

Homo sapiens [2] = test: Toxicity in healthy human assessed as occurrence of changes in electrocardiogram parameters at 40 mg, po administered daily for 3 days as two 20-mg immediate-release tablets during 10 hrs overnight fasting state; assay type: organism-based; conditions: in vivo; in short: as §1
Homo sapiens [3] = test: Toxicity in healthy human assessed as occurrence of changes in electrocardiogram parameters at 80 mg, po administered daily for 3 days as four 20-mg immediate-release tablets during 10 hrs overnight fasting state; assay type: organism-based; conditions: in vivo; in short: as §1
Homo sapiens [4] = test: Toxicity in healthy human assessed as increase in glutamate dehydrogenase level at 80 mg, po administered daily for 3 days as four 20-mg immediate-release tablets during 10 hrs overnight fasting state measured after 24 hrs last post treatment; assay type: organism-based; conditions: in vivo
Homo sapiens [5] = test: Toxicity in healthy human assessed as decrease in glutamate dehydrogenase level at 80 mg, po administered daily for 3 days as four 20-mg immediate-release tablets during 10 hrs overnight fasting state measured after 2 days last post treatment; assay type: organism-based; conditions: in vivo, 48 h
[6] = Half life in healthy human plasma at 10 mg, po administered as single ascending doses as solution during 10 hrs overnight fasting state; assay type: ADME, organism-based
In short: (§2)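 Healthy Caucasian male volunteers, single oral dose with 240 ml water after a 10-h overnight fast. Heparinised venous blood was drawn predose and at 0.25–14 h. Plasma was stored frozen. Parent drug and metabolites M1–M3 were measured by LC/MS-MS (MRM, deuterated internal standard). Noncompartmental analysis gave Cmax observed, t1/2 = 0.693/kel (terminal regression) and MRT = AUMC/AUC. Values are geometric means.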

[7] = Mean residence time in healthy human at 10 mg, po administered as single ascending doses as solution during 10 hrs overnight fasting state; assay type: ADME, organism-based; conditions: in vivo; in short: as §2
[8] = Cmax in healthy human plasma at 20 mg, po administered as single ascending doses as solution during 10 hrs overnight fasting state; assay type: ADME, organism-based; design: dose 20 mg, route oral; in short: as §2
[9] = Mean residence time in healthy human at 20 mg, po administered as single ascending doses as solution during 10 hrs overnight fasting state; assay type: ADME, organism-based; conditions: in vivo; in short: as §2
[10] = Apparent oral clearance in healthy human at 20 mg, po administered as single ascending doses as solution during 10 hrs overnight fasting state; assay type: ADME, organism-based; conditions: in vivo
In short: (§3)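 Single ascending oral doses in healthy Caucasian men, given fasted (10-h overnight) with 240 ml water: 10, 20, 30 or 40 mg as oral solution, or 80 mg as IR tablets. Parent plasma levels by LC/MS-MS over 0.25–14 h. Noncompartmental analysis: kel by terminal-phase least-squares regression, AUC extrapolated to infinity, CL/F = dose/AUC, V/F = CL/F÷kel.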

[11] = Cmax in healthy human plasma at 30 mg, po administered as single ascending doses as solution during 10 hrs overnight fasting state; assay type: ADME, organism-based; design: dose 30 mg, route oral; in short: as §2
[12] = AUC in healthy human plasma at 30 mg, po administered as single ascending doses as solution during 10 hrs overnight fasting state; assay type: ADME, organism-based; design: time < 10 hr, dose 30 mg, route oral; in short: as §3
[13] = Apparent volume of distribution with respect to the bioavailability in healthy human at 30 mg, po administered as single ascending doses as solution during 10 hrs overnight fasting state; assay type: ADME, organism-based; conditions: in vivo, read-out: Vc/F; in short: as §3
[14] = Apparent volume of distribution with respect to the bioavailability in healthy human at 40 mg, po administered as single ascending doses as solution during 10 hrs overnight fasting state; assay type: ADME, organism-based; conditions: in vivo, read-out: Vc/F; in short: as §3
[15] = Apparent oral clearance in healthy human at 80 mg, po administered as single immediate release tablets during 10 hrs overnight fasting state; assay type: ADME, organism-based; conditions: in vivo; in short: as §3
Plasmodium falciparum = test: Antimalarial activity against Plasmodium falciparum TM90-C2A in human plasma assessed as inhibition of hypoxanthine uptake by intraerythrocytic malaria parasites by hypoxanthine incorporation assay; assay type: functional, organism-based
In short: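 K1 or TM90-C2A parasites were sorbitol-synchronized and cultured in RPMI 1640. Drug was diluted in drug-free human serum (0.04–40 ng/ml) or subject plasma was diluted twofold (8–8,192). Parasites were added at 2% hematocrit, 1% parasitemia (>95% rings), and [3H]hypoxanthine uptake was measured over 48 h. IC50 or ID50 came from concentration or dilution-response curves. Equivalent concentration = ID50 × IC50.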

[16] = Tmax in healthy human plasma at 40 mg, po administered as two 20 mg immediate release tablets daily for 3 days during 10 hrs overnight fasting state measured after 1 day; assay type: ADME, organism-based
In short: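 Healthy Caucasian men (8 active, 4 placebo per dose) dosed with tablets daily for 3 days after 10-h fast. Lithium-heparin plasma sampled predose and 0.25–14 h after day-1 and day-3 doses, stored frozen. Parent and M1–M3 quantified by LC/MS-MS in positive-ion MRM. Tmax taken directly from observed individual data.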

[17] = Half life in healthy human plasma at 40 mg, po administered as two 20 mg immediate release tablets daily for 3 days during 10 hrs overnight fasting state measured after 3 day; assay type: ADME, organism-based
In short: (§4)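 Healthy Caucasian males took tablets once daily for 3 days with 240 ml water after a 10-h fast. Heparinised blood was drawn predose and at 0.25–14 h after the first and last doses. Plasma parent drug and metabolites M1–M3 were measured by LC/MS-MS (MRM, deuterated internal standard). Noncompartmental analysis gave Cmax observed, t1/2 = 0.693/kel and MRT = AUMC/AUC. Values are geometric means.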

[18] = Apparent volume of distribution with respect to the bioavailability in healthy human at 40 mg, po administered as two 20 mg immediate release tablets daily for 3 days during 10 hrs overnight fasting state measured after 1 day; assay type: ADME, organism-based; conditions: in vivo, read-out: Vc/F
In short: (§5)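 Healthy Caucasian males took 40 mg (2×20-mg IR tablets) or 80 mg (4 tablets) orally daily for 3 days after a 10-h fast. Plasma parent drug was measured by LC/MS-MS from predose to 14 h after the first and third doses. Noncompartmental analysis: AUC by log-linear trapezoid extrapolated via kel, CL/F = dose/AUC, V/F = CL/F÷kel, geometric means.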

[19] = Cmax in healthy human plasma at 80 mg, po administered as four 20 mg immediate release tablets daily for 3 days during 10 hrs overnight fasting state measured after 1 day; assay type: ADME, organism-based; design: dose 80 mg, route oral; in short: as §4
[20] = AUC in healthy human plasma at 80 mg, po administered as four 20 mg immediate release tablets daily for 3 days during 10 hrs overnight fasting state measured after 1 day; assay type: ADME, organism-based; design: dose 80 mg, time < 10 hr, route oral; in short: as §5
[21] = AUC in healthy human plasma at 80 mg, po administered as four 20 mg immediate release tablets daily for 3 days during 10 hrs overnight fasting state measured after 3 day; assay type: ADME, organism-based; design: time < 10 hr, dose 80 mg, route oral; in short: as §5
[22] = Half life in healthy human plasma at 80 mg, po administered as four 20 mg immediate release tablets daily for 3 days during 10 hrs overnight fasting state measured after 1 day; assay type: ADME, organism-based; in short: as §4
Plasma = test: Ratio of AUC (0 to infinity) in healthy human plasma at 80 mg, po administered as four 20 mg immediate release tablets daily for 3 days during 10 hrs overnight fasting state measured after 1 day to AUC (0 to infinity) in healthy human plasma at 80 mg, po administered as four 20 mg immediate release tablets daily for 3 days during 10 hrs overnight fasting state measured after 3 day; assay type: ADME, organism-based; conditions: in vivo
In short: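 Healthy Caucasian men took tablets daily for 3 days with 240 ml water after 10-h fast. Plasma sampled 0.25–14 h after first and last doses, artemisone measured by LC/MS-MS. Accumulation ratio is Cmax or AUC0-∞ after last dose divided by that after first dose. Noncompartmental analysis, geometric means with 95% CI.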

Compound: C[C@H]1[C@H](N2CCS(=O)(=O)CC2)O[C@@H]2O[C@@]3(C)CC[C@H]4[C@H](C)CC[C@@H]1[C@@]24OO3 [ARTEMIFONE]
- Activity (Homo sapiens [1]): Non-toxic
- Activity (Homo sapiens [2]): Non-toxic
- Activity (Homo sapiens [3]): Non-toxic
- Activity (Homo sapiens [4]): Non-toxic
- Activity (Homo sapiens [5]): Non-toxic
- half-life [6]: 1.51 h
- MRT [7]: 0.98 h
- Cmax [8]: 57.3 ng/mL
- MRT [9]: 1.79 h
- CL/F [10]: 5080 mL/min
- Cmax [11]: 50.5 ng/mL
- AUC at 10 h [12]: 71.8 ng·h/mL
- Vd/F [13]: 26.6 L/kg
- Vd/F [14]: 22.2 L/kg
- CL/F [15]: 4740 mL/min
- IC50 (Plasmodium falciparum): 0.64 ng/mL (≈ 1.59 nM)
- Tmax [16]: 1.5 h
- half-life [17]: 4.37 h
- Vd/F [18]: 12.8 L/kg
- Cmax [19]: 155 ng/mL
- AUC at 10 h [20]: 343 ng·h/mL
- AUC at 10 h [21]: 337 ng·h/mL
- half-life [22]: 2.97 h
- Ratio (Plasma): 98.3%
